From ChEMBL document CHEMBL3085773, “A general method for making peptide therapeutics resistant to serine protease degradation: application to dipeptidyl peptidase IV substrates” (J Med Chem, 2013)
Activity calls are given as the source filed them. The calls are words filed in the database; no cut-off is given here. Square brackets hold non-standard residues; d marks the D form. Peptide text beside a SMILES is read from it. ξ: configuration not given here. ξAsp(3,3-Me2) = CC(C)(C(=O)O)C(N)C(=O)O; ξTle = CC(C)(C)C(N)C(=O)O

Key:
Alpha-lytic protease = Alpha-lytic protease (Lysobacter enzymogenes, UniProt P00778); assay: Stability of the compound assessed as Lysobacter enzymogenes alpha-LP-mediated compound degradation at 0.1 mM after 5 hrs by reverse-phase HPLC/MS analysis; format: ADME; conditions: 100 µM
Dipeptidyl peptidase 4 [1] = biological target: T1, Dipeptidyl peptidase 4 (Homo sapiens, UniProt P27487); assay: Stability of the compound assessed as recombinant human DPP4-mediated compound degradation at 0.1 mM measured after 24 hrs by reverse-phase HPLC/MS analysis; format: ADME; conditions: 100 µM
Method in brief: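 GLP-1 peptides (0.1 mM) incubated at 37 °C with recombinant human DPP IV in 50 mM HEPES, 0.14 M NaCl, pH 8.0, up to 24 h; acid-quenched samples analysed by RP-HPLC-MS for intact peptide.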

Dipeptidyl peptidase 4 [2] = biological target: T1, Dipeptidyl peptidase 4; assay: Competitive inhibition of human recombinant DPP4 using AP-pNA as substrate preincubated for 30 mins followed by substrate addition measured after 30 mins by spectrophotometric analysis
Trypsin = Trypsin (Sus scrofa, UniProt P00761); assay: Stability of the compound assessed as porcine pancreatic trypsin-mediated compound degradation at 0.1 mM after 5 hrs by reverse-phase HPLC/MS analysis; format: ADME; conditions: pig, isolated protein, 100 µM
[3] = biological target: Chymotrypsinogen A (Bos taurus) (UniProt P00766); assay: Stability of the compound assessed as bovine pancreatic chymotrypsin-mediated compound degradation measured intact level at 0.1 mM after 0.6 hrs by reverse-phase HPLC/MS analysis; conditions: cow
Mus musculus [4] = assay: Toxicity in C57BL/6 mouse assessed as effect on food consumption at 1 mg/kg, ip qd administered for 7 days measured every day during compound administration; format: organism-based; design: dose 1 mg/kg, route intraperitoneal; conditions: in vivo, 168 h
Method in brief: (§1)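 C57BL/6 mice given 1 mg/kg ip once daily for seven days, or vehicle; body weight and per-cage food intake recorded daily; water consumption measured on days 3 and 7.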

Mus musculus [5] = assay: Toxicity in C57BL/6 mouse assessed as effect on body weight at 1 mg/kg, ip qd administered for 7 days measured every day during compound administration; format: organism-based; design: dose 1 mg/kg, route intraperitoneal; conditions: in vivo, 168 h; method in brief: as §1
Mus musculus [6] = assay: Antidiabetic activity in db/db mouse assessed as reduction of blood glucose AUC (0 to 480 mins) at 0.2 mg/kg, ip; format: functional, organism-based; design: dose 0.2 mg/kg
Mus musculus [7] = assay: Antidiabetic activity in db/db mouse assessed as reduction of blood glucose level at 0.2 mg/kg, ip measured at 240 mins relative to vehicle-treated control; format: functional, organism-based; design: dose 0.2 mg/kg
Method in brief: (§2)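 db/db mice given 8 µg/mouse peptide or PBS vehicle ip; fasting blood glucose measured before and at set times after dosing; expressed as percent change from basal FBG; 10 animals per group.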

Mus musculus [8] = assay: Antidiabetic activity in db/db mouse assessed as reduction of blood glucose level at 0.2 mg/kg, ip after 60 mins relative to vehicle-treated control; format: functional; design: scale not given: the % may be the effect or the level left; conditions: route intraperitoneal; method in brief: as §2
Mus musculus [9] = assay: Antidiabetic activity in db/db mouse assessed as reduction of blood glucose level at 0.2 mg/kg, ip after 90 mins relative to vehicle-treated control; format: functional; design: scale not given: the % may be the effect or the level left; conditions: route intraperitoneal; method in brief: as §2
Mus musculus [10] = assay: Toxicity in C57BL/6 mouse assessed as abnormalities in brain at 1 mg/kg, ip qd measured on day 7 by necropsy analysis; format: organism-based; design: dose 1 mg/kg, route intraperitoneal; conditions: in vivo
Method in brief: (§3)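 C57BL/6 mice dosed ip once daily for seven days at 1 mg/kg or vehicle; necropsy on day 7 after final dose; liver, kidneys, pancreas, heart and brain collected, inspected for gross abnormalities and weighed; twelve animals in study.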

Mus musculus [11] = assay: Toxicity in C57BL/6 mouse assessed as abnormalities in heart at 1 mg/kg, ip qd measured on day 7 by necropsy analysis; format: organism-based; design: dose 1 mg/kg, route intraperitoneal; conditions: in vivo; method in brief: as §3
Mus musculus [12] = assay: Toxicity in C57BL/6 mouse assessed as abnormalities in pancreas at 1 mg/kg, ip qd measured on day 7 by necropsy analysis; format: organism-based; design: dose 1 mg/kg, route intraperitoneal; conditions: in vivo; method in brief: as §3
Mus musculus [13] = assay: Toxicity in C57BL/6 mouse assessed as abnormalities in kidney at 1 mg/kg, ip qd measured on day 7 by necropsy analysis; format: organism-based; design: dose 1 mg/kg, route intraperitoneal; conditions: in vivo; method in brief: as §3
Mus musculus [14] = assay: Toxicity in C57BL/6 mouse assessed as abnormalities in liver at 1 mg/kg, ip qd measured on day 7 by necropsy analysis; format: organism-based; design: dose 1 mg/kg, route intraperitoneal; conditions: in vivo; method in brief: as §3
Mus musculus [15] = assay: Toxicity in C57BL/6 mouse assessed as change in brain weight at 1 mg/kg, ip qd measured on day 7 by necropsy analysis; format: organism-based; design: dose 1 mg/kg, route intraperitoneal; conditions: in vivo; method in brief: as §3
Mus musculus [16] = assay: Toxicity in C57BL/6 mouse assessed as change in heart weight at 1 mg/kg, ip qd measured on day 7 by necropsy analysis; format: organism-based; design: dose 1 mg/kg, route intraperitoneal; conditions: in vivo; method in brief: as §3
Mus musculus [17] = assay: Toxicity in C57BL/6 mouse assessed as change in pancreas weight at 1 mg/kg, ip qd measured on day 7 by necropsy analysis; format: organism-based; design: dose 1 mg/kg, route intraperitoneal; conditions: in vivo; method in brief: as §3
Mus musculus [18] = assay: Toxicity in C57BL/6 mouse assessed as change in liver weight at 1 mg/kg, ip qd measured on day 7 by necropsy analysis; format: organism-based; design: dose 1 mg/kg, route intraperitoneal; conditions: in vivo; method in brief: as §3
Mus musculus [19] = assay: Toxicity in C57BL/6 mouse assessed as change in kidney weight at 1 mg/kg, ip qd measured on day 7 by necropsy analysis; format: organism-based; design: dose 1 mg/kg, route intraperitoneal; conditions: in vivo; method in brief: as §3
Mus musculus [20] = assay: Toxicity in C57BL/6 mouse assessed as effect on water consumption at 1 mg/kg, ip qd administered for 7 days measured on day 3 and day 7; conditions: in vivo, 168 h

T1 sequence (P27487 whole entry): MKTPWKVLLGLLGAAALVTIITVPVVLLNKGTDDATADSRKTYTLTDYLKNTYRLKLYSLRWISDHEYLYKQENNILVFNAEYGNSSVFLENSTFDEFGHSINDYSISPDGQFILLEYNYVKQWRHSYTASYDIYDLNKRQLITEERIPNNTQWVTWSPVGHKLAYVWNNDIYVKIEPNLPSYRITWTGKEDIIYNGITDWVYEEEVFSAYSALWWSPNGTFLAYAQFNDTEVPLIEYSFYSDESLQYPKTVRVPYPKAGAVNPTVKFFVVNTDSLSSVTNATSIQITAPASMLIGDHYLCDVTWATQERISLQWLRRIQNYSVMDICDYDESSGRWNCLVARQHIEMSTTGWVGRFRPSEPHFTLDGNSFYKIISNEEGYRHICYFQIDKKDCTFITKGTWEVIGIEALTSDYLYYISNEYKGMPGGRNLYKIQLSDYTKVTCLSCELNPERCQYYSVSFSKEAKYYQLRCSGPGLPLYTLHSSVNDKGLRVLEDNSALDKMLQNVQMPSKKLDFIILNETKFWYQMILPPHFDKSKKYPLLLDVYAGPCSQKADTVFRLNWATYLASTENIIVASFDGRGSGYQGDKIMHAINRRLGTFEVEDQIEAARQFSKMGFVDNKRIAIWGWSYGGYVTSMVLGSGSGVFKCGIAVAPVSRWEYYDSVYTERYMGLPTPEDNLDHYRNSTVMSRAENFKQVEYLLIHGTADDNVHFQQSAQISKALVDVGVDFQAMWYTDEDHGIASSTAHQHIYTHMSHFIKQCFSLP
Alpha-lytic protease, sequence (P00778 whole entry): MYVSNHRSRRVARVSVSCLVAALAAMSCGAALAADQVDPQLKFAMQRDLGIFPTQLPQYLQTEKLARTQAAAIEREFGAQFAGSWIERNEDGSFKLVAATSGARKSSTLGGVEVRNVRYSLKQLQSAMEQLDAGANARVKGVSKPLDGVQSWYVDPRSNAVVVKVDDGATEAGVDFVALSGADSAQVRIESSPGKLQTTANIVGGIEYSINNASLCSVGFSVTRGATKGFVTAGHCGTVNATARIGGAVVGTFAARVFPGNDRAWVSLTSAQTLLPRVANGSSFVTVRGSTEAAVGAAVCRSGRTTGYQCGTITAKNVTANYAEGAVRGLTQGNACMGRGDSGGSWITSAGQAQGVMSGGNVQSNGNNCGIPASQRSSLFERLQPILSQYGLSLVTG
Trypsin, sequence (P00761 whole entry): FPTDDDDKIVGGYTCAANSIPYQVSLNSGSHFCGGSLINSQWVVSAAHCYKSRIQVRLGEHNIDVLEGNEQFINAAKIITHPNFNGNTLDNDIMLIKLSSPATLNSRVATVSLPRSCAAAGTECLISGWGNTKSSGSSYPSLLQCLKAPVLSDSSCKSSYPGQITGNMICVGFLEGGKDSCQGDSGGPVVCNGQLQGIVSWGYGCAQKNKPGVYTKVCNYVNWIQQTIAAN

SMILES: CC(C)C[C@H](NC(=O)[C@@H](N)CC(C)C)C(=O)N1CCC[C@H]1C(=O)N[C@@H](CCCNC(=N)N)C(=O)N[C@H](C(=O)N[C@@H](C)C(=O)NC(C(=O)NCC(=O)N[C@@H](CO)C(=O)N[C@@H](CO)C(=O)N[C@@H](Cc1ccccc1)C(=O)N[C@H](C(=O)N[C@H](C(=O)N[C@H](C(=O)O)C(C)C)[C@@H](C)O)C(C)C)C(C)(C)C)C(C)C (stereo partly drawn) (H-LLPRVA[ξTle]GSSFVTV-OH)
- Stability (Alpha-lytic protease): Stable

SMILES: CC(C)[C@H](N)C(=O)N1CCC[C@H]1C(=O)NC(C(=O)N1CCC[C@H]1C(=O)N[C@@H](CCCNC(=N)N)C(N)=O)C(C)(C)C (stereo partly drawn) (H-VP[ξTle]PR-NH2)
- Stability (Dipeptidyl peptidase 4 [1]): Stable
- Ki (Dipeptidyl peptidase 4 [2]): 4.5 µM

SMILES: CC(C)[C@H](NC(=O)C(NC(=O)[C@H](Cc1c[nH]c2ccccc12)NC(=O)[C@H](C)NC(=O)C(NC(=O)[C@H](Cc1ccccc1)NC(=O)C(NC(=O)[C@H](CCCCN)NC(=O)[C@H](C)NC(=O)[C@H](C)NC(=O)[C@H](CCC(N)=O)NC(=O)CNC(=O)[C@H](CCC(=O)O)NC(=O)C(NC(=O)[C@H](Cc1ccc(O)cc1)NC(=O)[C@H](CO)NC(=O)[C@H](CO)NC(=O)[C@@H](NC(=O)[C@H](CC(=O)O)NC(=O)[C@H](CO)NC(=O)C(NC(=O)[C@H](Cc1ccccc1)NC(=O)[C@@H](NC(=O)CNC(=O)C(NC(=O)[C@H](C)NC(=O)[C@@H](N)Cc1c[nH]cn1)C(C)(C)C(=O)O)[C@@H](C)O)C(C)(C)C)C(C)C)C(C)(C)C)C(C)(C)C(=O)O)C(C)(C)C)C(C)(C)C)C(=O)N[C@@H](CCCCN)C(=O)NC(C(=O)N[C@@H](CCCNC(=N)N)C(N)=O)C(C)(C)C(=O)O (stereo partly drawn) (H-HA[ξAsp(3,3-Me2)]GTF[ξTle]SDVSSY[ξTle]EGQAAK[ξAsp(3,3-Me2)]F[ξTle]AW[ξTle]VK[ξAsp(3,3-Me2)]R-NH2)
- Stability (Trypsin): Stable
- remaining at 0.6 h, 100 µM [3]: 50%

SMILES: CC[C@H](C)[C@H](NC(=O)[C@H](Cc1ccccc1)NC(=O)[C@H](CCC(=O)O)NC(=O)[C@H](CCCCN)NC(=O)[C@H](C)NC(=O)[C@H](C)NC(=O)[C@H](CCC(N)=O)NC(=O)CNC(=O)[C@H](CCC(=O)O)NC(=O)[C@H](CC(C)C)NC(=O)[C@H](Cc1ccc(O)cc1)NC(=O)[C@H](CO)NC(=O)[C@H](CO)NC(=O)[C@@H](NC(=O)[C@H](CC(=O)O)NC(=O)[C@H](CO)NC(=O)[C@@H](NC(=O)[C@H](Cc1ccccc1)NC(=O)[C@@H](NC(=O)CNC(=O)C(NC(=O)[C@H](C)NC(=O)[C@@H](N)Cc1c[nH]cn1)C(C)(C)C(=O)O)[C@@H](C)O)[C@@H](C)O)C(C)C)C(=O)N[C@@H](C)C(=O)N[C@@H](Cc1c[nH]c2ccccc12)C(=O)N[C@@H](CC(C)C)C(=O)N[C@H](C(=O)N[C@@H](CCCCN)C(=O)NCC(=O)N[C@@H](CCCNC(=N)N)C(N)=O)C(C)C (stereo partly drawn)
- Activity (Mus musculus [4]): Non-toxic
- Activity (Mus musculus [5]): Non-toxic
- Activity (Mus musculus [6]): Active
- Activity (Mus musculus [7]): inactive
- Activity (Mus musculus [8]): 50%
- Activity (Mus musculus [9]): 45%
- Stability (Dipeptidyl peptidase 4 [1]): Stable
- Activity (Mus musculus [10]): Non-toxic
- Activity (Mus musculus [11]): Non-toxic
- Activity (Mus musculus [12]): Non-toxic
- Activity (Mus musculus [13]): Non-toxic
- Activity (Mus musculus [14]): Non-toxic
- Activity (Mus musculus [15]): Non-toxic
- Activity (Mus musculus [16]): Non-toxic
- Activity (Mus musculus [17]): Non-toxic
- Activity (Mus musculus [18]): Non-toxic
- Activity (Mus musculus [19]): Non-toxic
- Activity (Mus musculus [20]): Non-toxic
